Here are results for four compounds from article PMC6531306 (Theranostics, 2019).

For one data set, the system named is U87MG xenografts. Kind of data set: Mouse flank xenograft model of GBM. It counts as in vivo, mice. The note with it: TMZ 5 mg/kg oral gavage, five days/week, two weeks. The essentials:
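Athymic nude Foxn1nu mice (4–6 weeks) bore subcutaneous flank U87MG or D54 xenografts (250,000 cells in RPMI:Matrigel 1:1). From 100 mm3, they received test compound 20 mg/kg i.p. in 5 % DMSO/65 % 1,2-propanediol/30 % saline and/or TMZ 5 mg/kg in Ora-Plus by oral gavage, five days/week for two weeks. Body weight was recorded twice weekly.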

For data set [1], the system named is isolated a and a'c domains of PDI. Kind of data set: PDI reductase assay with isolated domains. It counts as biochemical. The note with it: domains 1.6 μM; PACMA31 100 μM, 35G8 1 μM. The essentials: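 Isolated His-tagged a and a'c domains were expressed in E. coli and Ni-NTA purified. Each domain was incubated with test compound for 45 min at room temperature in 100 mM sodium phosphate, 2 mM EDTA, 8 μM DTT, pH 7.0. DTT (100 μM) and insulin (130 μM) were then added, and aggregation of reduced insulin B chain was monitored at 650 nm.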

The target in another data set is a'c domain of PDI (Homo sapiens, UniProt P07237). Kind of data set: AMS assay. It counts as binding. As to conditions: 20 μM domain, 40 μM compound, 1 h. The essentials:
(§1)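 Isolated a or a'c domain (20 μM) was incubated with or without 40 μM test compound for 1 h in PBS at 25 °C. Free thiols were then blocked with 2 mM AMS. Samples were resolved by SDS-PAGE and stained with Coomassie blue.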

The next data set concerns Sox2. The data set can be described thus: Western blot of stemness marker. Type of data set: cell-based. The note with it: Figure 4H. In outline: (§2)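 Protein was measured by BCA. Lysates were resolved on 10 % or 4–12 % gels and transferred to PVDF. Membranes were blocked (StartingBlock or 5 % BSA) and probed with primary antibodies. Detection used DyLight 800 infrared imaging or HRP secondaries with ECL.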
In general terms: In western blotting, separated proteins are transferred to a membrane and probed.

The target in a further data set is a domain of PDI (Homo sapiens, UniProt P07237). The data set can be described thus: AMS assay. Type of data set: binding. The note with it: 20 μM domain, 40 μM compound, 1 h. In outline: as §1
The test system of a further data set is U87MG cells. It counts as cell-based, human. The note with it: Hallmark E2F Targets.
In data set [2] the test system is PDI, PDIp, ERp57, ERp46, ERp72, P5, and ERp18. The data set can be described thus: PDI reductase assay, panel of PDI family members. Type of data set: biochemical. As to conditions: family members 1 μM, compound 40 μM.
Data set [3] concerns D54, U87MG and A172 cells. Kind of data set: Western blot of DNA repair and DDR proteins. It counts as cell-based, human. As to conditions: 24 hours. The essentials: as §2

a'c domain of PDI, sequence (P07237 349-508 limits assumed): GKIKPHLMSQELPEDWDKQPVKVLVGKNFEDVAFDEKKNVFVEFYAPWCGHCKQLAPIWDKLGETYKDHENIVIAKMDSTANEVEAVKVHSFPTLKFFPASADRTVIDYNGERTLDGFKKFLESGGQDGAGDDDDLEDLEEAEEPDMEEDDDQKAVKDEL
a domain of PDI, sequence (P07237 18-134 limits assumed): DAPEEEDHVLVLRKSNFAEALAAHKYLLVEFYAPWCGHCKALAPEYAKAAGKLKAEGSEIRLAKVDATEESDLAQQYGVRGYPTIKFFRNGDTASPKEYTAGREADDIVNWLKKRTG

For the compound `Cn1nnc2c(C(N)=O)ncn2c1=O` [TMZ, temozolomide], the “decrease in body weight” value with U87MG xenografts was found to be 15%.
In the case of `C[C@]12CC[C@@H]3c4ccc(O)cc4CC[C@H]3[C@@H]1CC[C@@H]2O` [Estradiol, estradiol], the “inhibition of reductase activity of isolated domains” value in data set [1] is reported as “did not inhibit”.
Still for that read-out and setting: the result for `CCN(C)C(=O)C1(CCOc2ccccc2)CCN(Cc2ccc(O)c(Cl)c2)CC1` [bepristat 1a] reads “did not inhibit”.
For the compound PACMA31, the “AMS binding to a'c domain thiols” value at a'c domain of PDI is “blocked AMS binding”. Also, the Sox2 protein expression entry in the data set with Sox2 is “dose-dependently abrogated”. The “AMS binding to a domain thiols” value on a domain of PDI is on record as “blocked AMS binding”. The “genes of the E2F targets gene set downregulated” value in the data set on U87MG cells is 72%. The “selectivity among PDI family members” value in data set [2] is listed as “inhibits all tested PDI family enzymes”. Further, the “E2F1 and RAD51 protein expression” value in data set [3] was “dose-dependently lower”. Also, the “inhibition of reductase activity of isolated domains” value in data set [1] is on record as “inhibit reductase activity”.
